rCAG RNA binder = binds r(CAG) RNA repeats; r(CAG) RNA repeat, TO-PRO-1 dye displacement fluorescence; inhibition, % at 3 µM; actives 1.3% (n = 370,000); AID 651821;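 active = inhibition above the plate cutoff, the mean of all test compounds on that plate plus 3 SD, cut at about 35% in these data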;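 also: 0% = DMSO alone and 100% = 100 µM mitoxantrone as full dye displacement; higher means more dye released from RNA so lower well fluorescence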
CSN inh = CSN deneddylation inhibition | Q92905 | Purified CSN, SCF-Nedd8-OG deneddylation, fluorescence polarization | inhibition, % at 12.5 µM | actives 0.38% (n = 360,000) | AID 651999;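 active = pattern-corrected inhibition above about 35%, with an unprinted fluorescence ratio check between 0.5 and 1.5, limit read from the data, passing the limit was not always enough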;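 also: 0% = enzyme with substrate and 100% = substrate without enzyme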
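Assay system: purified human Csn5 enzyme expressed in HEK293T cells; Input: 0.24 nM Csn5 enzyme, final concentration; Reagent: 10 nM SCFSkp2-Nedd8OG; Compound dosing: 12.5 µM single point; Times: reaction 90 min, room temperature; Technique: fluorescence polarization readout.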
MBD2 DNA inh = inhibitors of human MBD2 binding to methylated oligonucleotide; TR-FRET; inhibition, % at 4.4 µM; actives 0.31% (n = 370,000); AID 686964; in the data active = inhibition above about 13%
Target sequence (Q9UBB5 whole entry, looked up): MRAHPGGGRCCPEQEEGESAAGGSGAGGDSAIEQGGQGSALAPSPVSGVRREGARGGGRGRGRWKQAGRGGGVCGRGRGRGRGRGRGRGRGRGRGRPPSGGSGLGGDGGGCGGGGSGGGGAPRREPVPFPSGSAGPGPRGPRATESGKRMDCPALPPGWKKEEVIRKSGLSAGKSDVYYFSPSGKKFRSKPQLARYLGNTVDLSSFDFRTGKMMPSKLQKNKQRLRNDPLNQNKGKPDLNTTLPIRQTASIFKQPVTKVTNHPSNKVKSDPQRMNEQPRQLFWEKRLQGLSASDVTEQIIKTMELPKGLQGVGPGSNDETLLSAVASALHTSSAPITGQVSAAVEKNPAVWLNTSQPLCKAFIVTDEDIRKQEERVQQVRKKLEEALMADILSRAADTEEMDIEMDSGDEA
UHRF1 binding = blocks human UHRF1 binding to methylated DNA; UHRF1 binding to methylated oligo, TR-FRET; Q96T88; actives 0.75% (n = 370,000); inhibition, % at 4.4 µM; AID 687016; in the data active = inhibition above about 21%;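 also: UHRF1 SRA domain binding a hemimethylated CpG hairpin DNA probe; 0% = median of test compound wells and 100% = reference inhibitor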
LEDGF integ inh = blocks HIV-1 LEDGF/p75-dependent DNA integration; TR-FRET IN-LEDGF/p75 DNA integration, Eu/Cy5; inhibition, % at 3.7 µM; actives 0.64% (n = 370,000); AID 743269;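 active = inhibition above the screen-wide mean plus 3 SD, cut at about 13% in these data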;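 also: signal is the Cy5 over europium emission ratio at 671 and 618 nm; 0% = plate median of compound wells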
ATG4B inh = blocks human ATG4B protease cleavage of LC3 substrate | inhibition, % at 8.33 µM | ATG4B cleavage of LC3-PLA2, NBD-HPC fluorescence, 1 h | Q9Y4P1 | actives 0.51% (n = 340,000); in the data active = inhibition above about 40%
rCAG bind conf = r(CAG) RNA repeat binding, confirmation; shares compounds with rCAG RNA binder; TO-PRO-1 dye displacement fluorescence; inhibition, % at 3 µM; actives 70% (n = 4,300); AID 652065;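 active = inhibition above a per-plate cutoff, the mean inhibition of sample wells plus 3 SD, cut at about 35% in these data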;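 also: loss of TO-PRO-1 fluorescence as compound displaces dye from 1x1 AA loop RNA; 0% = DMSO only wells and 100% = 100 µM mitoxantrone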
DNA CAG counter = disrupts DNA CAG TO-PRO-1 complex, flagging rCAG hits. shares compounds with rCAG RNA binder. d(CAG) DNA oligo TO-PRO-1 dye displacement, fluorescence. inhibition, % at 3 µM. actives 94% (n = 4,300). AID 652068;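 active = inhibition above its plate's cutoff, the mean test-well inhibition plus 3 SD, cut at about 4.8% in these data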;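 also: 0% = DNA dye mix with DMSO and 100% = 100 µM mitoxantrone; hits displace the dye from DNA and so lower well fluorescence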
* hit, by the source's call; . = not tested or not shown. This is a sample that favours compounds with a hit; in the whole collection about 3.1% have one here.

SMILES | rCAG RNA binder | CSN inh | MBD2 DNA inh | UHRF1 binding | LEDGF integ inh | ATG4B inh | rCAG bind conf | DNA CAG counter
COc1ccc(Cl)cc1NC(=S)NNC(=O)c1cccs1 | 36* | 0 | 1 | 0 | 2 | 0 | 34 | 9.6*
O=C(O)c1[nH]c2ccc(Cl)cc2c1CCN1C(=O)c2ccccc2C1=O | 50* | -2 | -7 | 2 | 7 | 1 | 26 | 6.3*
S=c1[nH]nc(-c2cc(-c3ccccc3)n[nH]2)n1/N=C/C=C/c1ccco1 | 41* | 31 | -4 | -2 | 3 | 6 | 51* | 24*
C[C@@H]1CN([C@H](C)CO)S(=O)(=O)c2ccc(Br)cc2O[C@H]1CN(C)CC1CCOCC1 | 1 | . | -2 | -1 | 5 | . | . | .
Cc1ccc(/C=C2\S/C(=N/S(=O)(=O)c3cccs3)NC2=O)cc1 | 60* | 13 | 2 | 0 | -2 | 29 | 65* | 24*
O=c1ccccn1Cc1ccccc1F | 0 | 3 | -4 | 0 | -2 | -6 | . | .
C=CCN1C(=O)[C@@H](CC(=O)N2CCN(C(=O)C3CC3)CC2)[C@]2(C(=O)OC)CCCCC=C12 | 7 | . | 1 | -3 | -1 | . | . | .
COc1ccc(NS(=O)(=O)c2ccc(NS(=O)(=O)c3ccc(SC)cc3)cc2)c(OC)c1 | 38* | -4 | -1 | 0 | 1 | -7 | 43* | 13*
Cc1nccc(-c2cccc(N/N=C(\C#N)C(=O)c3ccccc3)c2)n1 | 51* | 2 | 0 | 0 | 0 | -8 | 35* | 9.3*
COCCCNC(=O)C[C@H]1C[C@@]2(C(=O)OC)C(=C[C@H](C(C)C)O[C@@H]2C2CC2)N(CCC2=CCCCC2)C1=O | -1 | . | -6 | 0 | 0 | . | . | .
O=C(N/N=C/c1cc(Cl)cc([N+](=O)[O-])c1O)c1ccc2c(c1)OCO2 | 6 | -1 | 0 | -3 | -7 | 5 | . | .
CCn1c2ccccc2c2cc(/C(C)=N/O)ccc21 | 12 | 4 | -5 | 5 | -1 | -6 | . | .
O=C(NCCCn1ccnc1)/C(=C\c1ccc(Br)cc1)NC(=O)c1ccccc1 | -4 | -3 | 1 | -3 | 3 | 3 | . | .
CCn1c(N)c(C(=O)NCC2CCCO2)sc1=S (stereo unspecified) | -1 | -1 | -2 | -3 | -1 | -8 | . | .
Cc1cc(C)cc(Cn2cc(CN3CC(N4CCCC4)CS3(=O)=O)nn2)c1 (stereo unspecified) | 3 | -8 | -4 | 6 | 4 | . | . | .
Cc1ccc(C(C)C)c(OCc2ccc(C(=O)N/N=C/c3ccc(O)cc3O)cc2)c1 | 38* | -8 | 7 | -1 | -10 | -16 | 32 | 15*
CCN1CCCCC(NC(=O)c2ccc(C)cc2)C1=O (stereo unspecified) | 2 | . | 0 | 0 | 8 | . | . | .
O=C(COc1ccccc1/C=C\c1[nH]c(=O)[nH]c(=O)c1[N+](=O)[O-])Nc1ccccc1 | 68* | 12 | 2 | -2 | 6 | -7 | 43* | 14*
C=CCOc1cccc(C2C(C(=O)c3cc4ccccc4o3)=C(O)C(=O)N2c2cc(C)on2)c1 (stereo unspecified) | 66* | 0 | 4 | 2 | 1 | -2 | 76* | 40*
COc1cc(/C=C(\C#N)C(=O)Nc2cccc(C(=O)O)c2)ccc1OCc1ccc(Cl)cc1 | 4 | 9 | 4 | 1 | 0 | 6 | . | .
O=C(O)COc1ccccc1-c1nc(-c2ccccc2)c(-c2ccccc2)[nH]1 | 63* | 1 | -2 | -2 | -4 | 4 | 51* | 13*
C=CCN(C)C(C#CCCCC)c1ccccc1 (stereo unspecified) | . | . | 1 | -1 | 2 | . | . | .
O=S(=O)(N[C@@H]1CCCC[C@H]1N1CCOCC1)c1ccc(Cl)cc1 | . | . | -5 | 0 | 1 | . | . | .
COc1ccc(OC)c(S(=O)(=O)N2CCC(C(=O)N3CCN(C4CCCCC4)CC3)CC2)c1 | 0 | . | 3 | 2 | -3 | . | . | .

Screens deposited in PubChem by several laboratories.
